Reference: ChEMBL document CHEMBL4680254, “Design, synthesis and discovery of 2(1H)-quinolone derivatives for the treatment of pulmonary fibrosis through inhibition of TGF-β/smad dependent and independent pathway” (Eur J Med Chem, 2020)
The source made the active and inactive calls. The rule behind the calls is not given here.

Legend:
NRK-49F [1] = test: Inhibition of TGF-beta-induced collagen accumulation in rat NRK-49F cells at 10 uM incubated for 2 days by PSR staining based microscopic analysis relative to control; type: functional; conditions: 48 h, time 2 day
Outline: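 NRK-49F cells were grown 3 days in DMEM with 5% FBS, then 2 days in DMEM with 1% ITS. Next came 2 days with TGF-β 5 ng/ml plus or minus compound 10 µM. Cells were fixed in 4% paraformaldehyde and stained 4 h with 0.1% Picrosirius Red, then rinsed with acetic acid. Dye was eluted with 0.1 M NaOH and OD read at 540 nm. Inhibition = […] ×100%, in triplicate.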

[2] = Cytotoxicity against rat NRK-49F cells assessed as cell survival rate at 10 uM incubated for 72 hrs by MTT assay; type: cell-based; conditions: read-out: Activity
Outline: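 NRK-49F cells were seeded at 0.5×10^5 cells/ml, cultured overnight, then exposed to compound 10 µM for 72 h. MTT was added and incubated 4 h, formazan dissolved in DMSO and absorbance read. Survival = (treated − zero)/(blank − zero) A ×100%, done in triplicate.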

NRK-49F [3] = test: Inhibition of TGF-beta-induced collagen accumulation in rat NRK-49F cells incubated for 2 days by PSR staining based microscopic analysis; type: functional, cell-based; conditions: 48 h
L929 = test: Antimigratory activity in mouse L929 cells assessed as inhibition of TGF-beta-induced cell migration at 10 uM incubated for 24 hrs by wound healing assay; type: functional, cell-based
Outline: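 Mouse L929 fibroblasts (MEM, 10% FBS, 37 °C, 5% CO₂) were grown to confluence and scratched with a pipette tip to a 100 µm wound. They were then kept in serum-free medium with or without TGF-β 5 ng/ml and compound 10 µM for 24 h. Wounds were imaged by light microscopy at 0, 12 and 24 h.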

Structure (SMILES)	inhibition at 10 µM (NRK-49F [1]) [%]	viability at 72 h, 10 µM [2] [%]	IC50 (NRK-49F [3]) [µM]	inhibition (L929)
O=C(CN1CCNCC1)Nc1ccc(Oc2cc(=O)[nH]c3ccccc23)c(F)c1	60.3	93.3		
CCNCC(=O)Nc1ccc(Nc2cc(=O)[nH]c3ccccc23)cc1	28.7	83.7		
CCN(CC)CC(=O)Nc1ccc(Oc2cc(=O)[nH]c3ccccc23)cc1	86.1	96.3	5.27	Active
CC1CCN(CC(=O)Nc2ccc(Oc3cc(=O)[nH]c4ccccc34)c(F)c2)CC1	45.9	105		
O=C(CNC1CCOCC1)Nc1ccc(Sc2cc(=O)[nH]c3ccccc23)cc1	53	83.9		
O=C(CN1CCCCC1)Nc1ccc(Nc2cc(=O)[nH]c3ccccc23)cc1	24.4	75.4		
O=C(CN1CCN(C(=O)C2CC2)CC1)Nc1ccc(Oc2cc(=O)[nH]c3ccccc23)cc1	78.3	92.2		
CCN1CCN(CC(=O)Nc2ccc(Oc3cc(=O)[nH]c4ccccc34)cc2)CC1	41.7	91.7		
CC(C)(C)OC(=O)N1CCN(CC(=O)Nc2ccc(Oc3cc(=O)[nH]c4ccccc34)c(F)c2)CC1	89.1	86.2	6.12	Active
O=C(CN1CCCCC1)Nc1ccc(Oc2cc(=O)[nH]c3ccccc23)cc1	27.4	78.5		
CN(C)C1CCN(CC(=O)Nc2ccc(Sc3cc(=O)[nH]c4ccccc34)cc2)CC1	51.1	80.3		
O=C(CN1CCCC1)Nc1ccc(Nc2cc(=O)[nH]c3ccccc23)cc1	59.9	72.5		
CCN1CCN(CC(=O)Nc2ccc(Sc3cc(=O)[nH]c4ccccc34)cc2)CC1	56.6	78		
O=C(CN1CCN(C(=O)C2CC2)CC1)Nc1ccc(Oc2ccc3ccc(=O)[nH]c3c2)c(F)c1	56.6	98.2		
CN1CCN(CC(=O)Nc2ccc(Nc3cc(=O)[nH]c4ccccc34)cc2)CC1	38.9	78		
O=C(CN1CCCC1)Nc1ccc(Sc2cc(=O)[nH]c3ccccc23)cc1	80.9	87	5.33	Active
O=C(CN1CCOCC1)Nc1ccc(Oc2cc(=O)[nH]c3ccccc23)c(F)c1	47.3	90.8		
CCN1CCN(CC(=O)Nc2ccc(Oc3cc(=O)[nH]c4ccccc34)c(F)c2)CC1	49.1	89.6		
O=C(CN1CCCCC1)Nc1ccc(Oc2cc(=O)[nH]c3ccccc23)c(F)c1	38.3	87.2		
CC(=O)N1CCN(CC(=O)Nc2ccc(Sc3cc(=O)[nH]c4ccccc34)cc2)CC1	39.4	101		

Structure (SMILES)	inhibition at 10 µM (NRK-49F [1]) [%]	viability at 72 h, 10 µM [2] [%]	IC50 (NRK-49F [3]) [µM]	inhibition (L929)
CC(=O)N1CCN(CC(=O)Nc2ccc(Nc3cc(=O)[nH]c4ccccc34)cc2)CC1	39	72.5		
CC(=O)N1CCN(CC(=O)Nc2ccc(Oc3cc(=O)[nH]c4ccccc34)cc2)CC1	50	96.3		
O=C(CNC1CCOCC1)Nc1ccc(Oc2cc(=O)[nH]c3ccccc23)c(F)c1	53.9	90.8		
CC1CCN(CC(=O)Nc2ccc(Sc3cc(=O)[nH]c4ccccc34)cc2)CC1	28.6	116		
O=C(CN1CCCC1)Nc1ccc(Oc2cc(=O)[nH]c3ccccc23)c(F)c1	49.5	96.4		
CC(C)(C)N1CCN(CC(=O)Nc2ccc(Oc3ccc4[nH]c(=O)ccc4c3)c(F)c2)CC1	61.5	83.3		
CC(C)(C)N1CCN(CC(=O)Nc2ccc(Oc3ccc4ccc(=O)[nH]c4c3)c(F)c2)CC1	67.7	89.8		
CCNCC(=O)Nc1ccc(Sc2cc(=O)[nH]c3ccccc23)cc1	51.1	87.7		
CC(C)(C)OC(=O)N1CCN(CC(=O)Nc2ccc(Oc3cc(=O)[nH]c4ccccc34)cc2)CC1	76.2	75.6		
CN(C)C1CCN(CC(=O)Nc2ccc(Nc3cc(=O)[nH]c4ccccc34)cc2)CC1	50.2	83.5		
CC(C)(C)OC(=O)N1CCN(CC(=O)Nc2ccc(Oc3ccc4ccc(=O)[nH]c4c3)c(F)c2)CC1	76.4	89.7		
O=C(CN1CCN(C(=O)C2CC2)CC1)Nc1ccc(Oc2ccc3[nH]c(=O)ccc3c2)c(F)c1	34.6	95.2		
O=C(CN1CCNCC1)Nc1ccc(Oc2cc(=O)[nH]c3ccccc23)cc1	58.1	95.1		
CN1CCN(CC(=O)Nc2ccc(Sc3cc(=O)[nH]c4ccccc34)cc2)CC1	40	86.7		
O=C(CN1CCCC1)Nc1ccc(Oc2cc(=O)[nH]c3ccccc23)cc1	68	82.2		
CCNCC(=O)Nc1ccc(Oc2cc(=O)[nH]c3ccccc23)cc1	25.4	89.2		
O=C(CN1CCCCC1)Nc1ccc(Sc2cc(=O)[nH]c3ccccc23)cc1	28.4	93.5		
CC(C)(C)OC(=O)N1CCN(CC(=O)Nc2ccc(Oc3ccc4[nH]c(=O)ccc4c3)c(F)c2)CC1	57.4	85.6		
CN(C)C1CCN(CC(=O)Nc2ccc(Oc3cc(=O)[nH]c4ccccc34)c(F)c2)CC1	60.7	98.6		
O=C(CN1CCOCC1)Nc1ccc(Oc2cc(=O)[nH]c3ccccc23)cc1	59.3	95.7		

Structure (SMILES)	inhibition at 10 µM (NRK-49F [1]) [%]	viability at 72 h, 10 µM [2] [%]	IC50 (NRK-49F [3]) [µM]	inhibition (L929)
CC(C)(C)OC(=O)N1CCN(CC(=O)Nc2ccc(Nc3cc(=O)[nH]c4ccccc34)cc2)CC1	73.3	67.5		
CC(C)(C)N1CCN(CC(=O)Nc2ccc(Oc3cc(=O)[nH]c4ccccc34)cc2)CC1	73.2	92.7		
O=C(CNC1CCOCC1)Nc1ccc(Oc2cc(=O)[nH]c3ccccc23)cc1	46	96		
CCN(CC)CC(=O)Nc1ccc(Sc2cc(=O)[nH]c3ccccc23)cc1	58.6	85.5		
CC(C)(C)N1CCN(CC(=O)Nc2ccc(Oc3cc(=O)[nH]c4ccccc34)c(F)c2)CC1	78	93.1	4.47	Active
CCNCC(=O)Nc1ccc(Oc2cc(=O)[nH]c3ccccc23)c(F)c1	50.6	99.3		
CC(=O)N1CCN(CC(=O)Nc2ccc(Oc3cc(=O)[nH]c4ccccc34)c(F)c2)CC1	42.7	108		
CC1CCN(CC(=O)Nc2ccc(Oc3cc(=O)[nH]c4ccccc34)cc2)CC1	31.5	79.9		
CC(C)(C)OC(=O)N1CCN(CC(=O)Nc2ccc(Sc3cc(=O)[nH]c4ccccc34)cc2)CC1	72.4	71.2		
CCN(CC)CC(=O)Nc1ccc(Nc2cc(=O)[nH]c3ccccc23)cc1	44.2	82.6		
CN1CCN(CC(=O)Nc2ccc(Oc3cc(=O)[nH]c4ccccc34)cc2)CC1	43.7	80.2		
O=C(CNC1CCOCC1)Nc1ccc(Nc2cc(=O)[nH]c3ccccc23)cc1	50	83.5		
CN(C)C1CCN(CC(=O)Nc2ccc(Oc3cc(=O)[nH]c4ccccc34)cc2)CC1	43.9	81.2		
CCN(CC)CC(=O)Nc1ccc(Oc2cc(=O)[nH]c3ccccc23)c(F)c1	58.8	106		
CN1CCN(CC(=O)Nc2ccc(Oc3cc(=O)[nH]c4ccccc34)c(F)c2)CC1	73.9	99		
CCN1CCN(CC(=O)Nc2ccc(Nc3cc(=O)[nH]c4ccccc34)cc2)CC1	46	64.8		
CC1CCN(CC(=O)Nc2ccc(Nc3cc(=O)[nH]c4ccccc34)cc2)CC1	20.1	82.5		
O=C(CN1CCOCC1)Nc1ccc(Sc2cc(=O)[nH]c3ccccc23)cc1	53.4	77.4		
O=C(CN1CCOCC1)Nc1ccc(Nc2cc(=O)[nH]c3ccccc23)cc1	40.9	81.9		
